Data set [1] in a line: 1-Octanol/aqueous buffer partition coefficient, logD of the compound at pH 7.4 by HPLC analysis. Format: physicochemical.
Data set [2] concerns NIH3T3. As to the kind of experiment: Cytotoxicity against BALB/c mouse 3T3 cells assessed as reduction in cell viability at 6.25 uM incubated for 1 hrs in absence of UV irradiation by Celltiter-Glo assay relative to control. The class given is toxicity, cell-based. The conditions noted are these: nih3t3, 1 h. In a few lines: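 BALB/c 3T3 cells seeded at 2.5 × 10^3 cells/well and grown 1 day. Compound at 6.25 µM in EBSS with 1 mM HEPES, preincubated 1 h. Plate kept dark (–UV) while the paired plate was irradiated. Medium replaced, cultured 24 h more. Viability read as cellular ATP by CellTiter-Glo, % of 1% DMSO control; n = 3, mean ± SD.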

The nature of data set [3]: Total clearance in mouse at 0.1 mg/kg, iv administered as cassette dose by LC/MS/MS analysis. Format: ADME, organism-based. Particulars: in vivo. In a few lines: (§1)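 Non-fasted mice dosed by cassette, iv 0.1 mg/kg or po 1 mg/kg suspended in 0.5% methylcellulose aqueous solution; plasma obtained from blood by centrifugation, deproteinized with acetonitrile, and compound concentrations measured by LC/MS/MS.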

The nature of data set [4]: AUC in mouse at 1 mg/kg, po administered as cassette dose by LC/MS/MS analysis. The class given is ADME, organism-based. The conditions noted are these: in vivo. Put shortly: as §1
The nature of data set [5]: MRT in mouse at 1 mg/kg, po administered as cassette dose by LC/MS/MS analysis. Format: ADME, organism-based. The conditions noted are these: in vivo. Put shortly:
as §1

The nature of data set [6]: Permeability of compound at pH 7.4 by PAMPA assay. The class given is ADME. Particulars: read-out: permeability. Put shortly:
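Passive permeability measured by PAMPA at pH 7.4.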
(In general: The PAMPA barrier holds no transporters, so it reflects passive diffusion.)

The target in data set [7] is T1, Diacylglycerol O-acyltransferase 1 (Homo sapiens, UniProt O75907).
T1 sequence (O75907 whole entry): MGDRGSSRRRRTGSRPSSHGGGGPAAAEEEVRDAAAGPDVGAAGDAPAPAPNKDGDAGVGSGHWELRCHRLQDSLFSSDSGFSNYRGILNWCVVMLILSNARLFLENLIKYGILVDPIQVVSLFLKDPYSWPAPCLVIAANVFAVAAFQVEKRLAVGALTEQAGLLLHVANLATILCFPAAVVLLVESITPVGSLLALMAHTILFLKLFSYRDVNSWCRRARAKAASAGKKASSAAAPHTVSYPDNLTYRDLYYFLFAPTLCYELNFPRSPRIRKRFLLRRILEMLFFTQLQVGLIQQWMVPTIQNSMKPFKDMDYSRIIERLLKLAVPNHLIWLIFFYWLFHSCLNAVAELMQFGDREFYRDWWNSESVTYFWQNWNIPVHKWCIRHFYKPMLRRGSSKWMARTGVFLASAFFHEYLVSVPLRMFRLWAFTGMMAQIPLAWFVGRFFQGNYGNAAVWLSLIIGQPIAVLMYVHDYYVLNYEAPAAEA
Briefly: Inhibition of N-terminal FLAG-tagged full-length human DGAT1 expressed in recombinant baculovirus infected Sf21 cells using [1-14C]-oleoyl-CoA and 1,2-dioleoyl-glycerol as substrate incubated for 40 mins by TLC analysis. In a few lines:
(§2)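 Membranes from baculovirus-infected Sf-21 cells, each enzyme at 30 µg/mL, incubated with 5 µM [1-14C]-oleoyl-CoA and 40 µM 1,2-dioleoyl-glycerol for 40 min at 32 °C. Lipids extracted by modified Bligh & Dyer, resolved on silica TLC, and radioactivity incorporated into lipids quantified.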

Data set [8] has as its target T2, Diacylglycerol O-acyltransferase 2 (Homo sapiens, UniProt Q96PD7).
T2 sequence (Q96PD7 whole entry): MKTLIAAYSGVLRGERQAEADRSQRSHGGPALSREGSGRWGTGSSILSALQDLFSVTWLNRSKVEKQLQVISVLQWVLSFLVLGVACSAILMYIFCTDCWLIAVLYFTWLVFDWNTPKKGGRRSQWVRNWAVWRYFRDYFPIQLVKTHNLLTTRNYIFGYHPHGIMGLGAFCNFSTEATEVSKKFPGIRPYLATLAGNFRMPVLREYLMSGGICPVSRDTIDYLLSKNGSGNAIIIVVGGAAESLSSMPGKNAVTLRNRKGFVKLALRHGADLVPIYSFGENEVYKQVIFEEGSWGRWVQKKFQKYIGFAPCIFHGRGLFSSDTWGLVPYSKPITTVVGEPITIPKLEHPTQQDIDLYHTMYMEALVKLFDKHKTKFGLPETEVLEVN
As to the kind of experiment: Inhibition of N-terminal FLAG-tagged full-length human DGAT2 expressed in recombinant baculovirus infected Sf21 cells using [1-14C]-oleoyl-CoA and 1,2-dioleoyl-glycerol as substrate incubated for 40 mins by TLC analysis. In a few lines: as §2

The target in data set [9] is T3, CYP1A2 (Homo sapiens, UniProt P05177).
T3 sequence (P05177 whole entry): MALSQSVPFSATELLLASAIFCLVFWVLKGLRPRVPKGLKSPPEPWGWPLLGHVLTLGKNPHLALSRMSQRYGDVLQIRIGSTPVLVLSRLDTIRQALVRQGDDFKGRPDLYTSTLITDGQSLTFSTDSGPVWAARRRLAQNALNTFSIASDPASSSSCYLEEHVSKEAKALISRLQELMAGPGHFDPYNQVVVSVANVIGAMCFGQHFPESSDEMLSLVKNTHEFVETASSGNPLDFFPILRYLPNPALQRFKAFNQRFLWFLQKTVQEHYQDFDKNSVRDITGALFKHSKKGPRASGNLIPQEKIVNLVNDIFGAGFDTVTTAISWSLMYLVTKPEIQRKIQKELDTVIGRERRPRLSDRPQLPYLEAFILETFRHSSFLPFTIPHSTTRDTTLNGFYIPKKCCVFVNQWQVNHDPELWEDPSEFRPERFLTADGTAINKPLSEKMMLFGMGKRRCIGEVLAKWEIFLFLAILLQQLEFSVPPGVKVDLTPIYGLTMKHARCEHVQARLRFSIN
As to the kind of experiment: Reversible inhibition of CYP1A2 in human liver microsomes using tacrine as substrate at 10 uM incubated for 10 mins by LC/MS/MS analysis relative to control. The class given is ADME, Microsome. The conditions noted are these: probe tacrine. In a few lines: (§3)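 Human liver microsomes at 0.1 mg/mL incubated 10 min at 37 °C with isoform-specific substrate and 10 µM test compound. Pairs: 1A2 tacrine/1-hydroxytacrine; 2C8 paclitaxel/6α-hydroxypaclitaxel; 2C9 tolbutamide/4-hydroxytolbutamide; 2D6 dextromethorphan/dextrorphan; 3A4 midazolam/1'-hydroxymidazolam. Stopped with acetonitrile/water; metabolite measured by LC/MS/MS.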

The target in data set [10] is CYP3A4 (Homo sapiens, UniProt P08684). As to the kind of experiment: Reversible inhibition of CYP3A4 in human liver microsomes using midazolam as substrate at 10 uM incubated for 10 mins by LC/MS/MS analysis relative to control. Format: ADME, Microsome. Particulars: probe midazolam. In a few lines:
as §3
Background: Liver microsomes are a subcellular fraction often used to study metabolism.

Data set [11] deals with Mus musculus. Briefly: In vivo inhibition of MGAT2 in olive oil-induced C57BL/6J mouse model of hypertriglyceridemia assessed as reduction in plasma chylomicron triglyceride level preadministered orally with compound for 6 hrs followed by Pluronic F127 addition for 30 mins and further treated with olive oil for 4 hrs by automatic analyzer. Particulars: dose 0.3-3 mg/kg, route po, time 10.5 hrs. The class given is functional. In a few lines:
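Male C57BL/6J mice (20–25 g) fasted overnight and dosed orally at 0.3, 1 or 3 mg/kg. Olive oil (8 mL/kg po) or water given 6 h later, with Pluronic F127 500 mg/kg i.p. 30 min before oil. Tail-vein plasma taken at 0, 2 and 4 h and TG measured by automatic analyzer. CM/TG = oil-group TG minus water-group TG; AUC over 4 h; n = 5, mean ± SD; Williams' test vs vehicle.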

A value given as a limit tells only on which side of the number the result lay.

CYP3A4, sequence (P08684 whole entry): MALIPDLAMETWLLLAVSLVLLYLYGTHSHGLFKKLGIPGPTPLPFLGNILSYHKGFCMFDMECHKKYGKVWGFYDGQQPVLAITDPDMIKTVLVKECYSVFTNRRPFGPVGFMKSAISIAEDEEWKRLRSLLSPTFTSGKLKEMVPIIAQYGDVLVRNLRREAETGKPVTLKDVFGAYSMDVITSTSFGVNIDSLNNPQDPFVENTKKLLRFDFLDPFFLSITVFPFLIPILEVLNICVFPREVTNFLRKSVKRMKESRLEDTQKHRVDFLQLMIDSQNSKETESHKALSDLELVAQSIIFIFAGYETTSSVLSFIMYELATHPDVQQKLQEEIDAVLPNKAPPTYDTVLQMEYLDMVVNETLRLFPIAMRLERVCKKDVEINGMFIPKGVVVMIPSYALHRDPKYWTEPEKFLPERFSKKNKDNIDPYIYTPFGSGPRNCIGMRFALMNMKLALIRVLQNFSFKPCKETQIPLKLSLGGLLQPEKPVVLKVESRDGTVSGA

A word on the logD: it is lipophilicity at a set pH, counting ionised and neutral species. A higher logD goes with higher lipophilicity. By clearance is commonly meant the rate of elimination divided by the concentration. Read a high clearance as efficient removal. The AUC is the area under the concentration-time curve, a measure of exposure. A higher AUC goes with high exposure. By MRT is commonly meant the average time that molecules of a dose stay in the body. One may read the IC50 as the concentration that inhibits the measured activity by half. By inhibition is commonly meant the change of the read-out against control, counted positive when it falls. `Cn1nc(C(F)(F)F)cc1-c1cnc(N2CCc3cc(S(=O)(=O)Nc4c(F)cc(Cl)cc4F)cc(N4CCCC4=O)c32)nc1` [TP-020]: the logD in [1] is 2.8. Besides, the Activity in data set [2] is on record as 99%. Besides, in data set [3], the clearance was 3.42 mL/min/kg. This compound also came in with an area under the curve (AUC) in data set [4] of 2440 ng·h/mL. Further, in data set [5], the MRT came out at 3.3 h. Further, the Papp in [6] was 16.6 ×10⁻⁶ cm/s. Besides, the 50% inhibitory concentration (IC50) in data set [7] and in [8] was over 10 µM in each case. Besides, the inhibition at 10 min, 10 µM in data set [9] and in data set [10] was under 10% throughout. Moreover, in [11], the inhibition result was “Dose-Dependent Effect”.

For the origin of these results see ChEMBL document CHEMBL5678813, “Optimization of a novel series of N-phenylindoline-5-sulfonamide-based acyl CoA:monoacylglycerol acyltransferase-2 inhibitors: Mitigation of CYP3A4 time-dependent inhibition and phototoxic liabilities” (Bioorg Med Chem, 2015).
